Test [1] deals with Antibodies used in the EIA. Kind of test: Cross-reactivity of the antibodies used in the phoenixin EIA. The format is binding.
For test [2], the system named is PNX antiserum. Conditions: rabbit polyclonal antiserum; ref Phoenix Pharmaceuticals, Inc; cited from earlier work.
The subject of test [3] is dispersed, primary rat pituitary cultures. As to the kind of experiment: Static incubation of dispersed anterior pituitary cells, hormone release. The format is cell-based. The conditions noted are these: for GnRH-stimulated LH release: female pituitary cultures, overnight (24-hour) pretreatment, then GnRH for one hour, Figure 3A and B. The essentials:
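Rat anterior pituitary cells were trypsin-dispersed and cultured 48 h in tubes (MEM, 10% horse serum, 37°C). Cultures were pretreated 24 h with medium or peptide fragments. Medium was replaced by M199 with 0.1% BSA, 2×10⁻⁵ M bacitracin and 20 mM HEPES, with the same pretreatment. Cells were incubated 30 or 60 min at 37°C ± GnRH, and the incubation was ended by centrifugation. LH was measured by RIA (RP-3 standards) as mean ± SEM.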

Test [4] concerns pituitary and ovary cell membranes. Kind of test: Preliminary binding of phoenixin-20 to pituitary and ovary cell membranes. Conditions: data not shown; for displacement of phoenixin-20 binding: pituitary and ovary cell membranes, female rat donors. Further details: species or system rat.
Test [5] concerns GnRH receptor. Kind of test: RT-PCR of GnRH receptor mRNA in dispersed primary pituitary cell cultures. The format is cell-based, rat. The essentials: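 Dispersed primary rat anterior pituitary cultures were pretreated overnight with the peptide: male cultures with or without GnRH, female cultures without GnRH. RNA was extracted and reverse-transcribed with oligo d(T) and MMLV RT. SYBR Green real-time PCR was run with primer efficiencies >85%. Changes were calculated by delta delta Ct, normalised to HPRT-1, and compared by t test.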

Test [6] relates to male pituitary cells. Kind of test: LH release from similarly prepared male pituitary cells. The format is cell-based, rat. Conditions: Supplemental Figure 2.
Test [7] deals with GnRH receptor. As to the kind of experiment: RT-PCR of GnRH receptor message in alphaT3-1 gonadotroph cells. The format is cell-based, mouse. The conditions noted are these: alphaT3-1 cells; normalized to GAPDH; Figure 3E. The method in brief: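 Mouse αT3-1 gonadotroph cells were exposed to the peptide. RNA was reverse-transcribed using oligo d(T) and MMLV reverse transcriptase. GnRH receptor message was quantified by SYBR Green real-time PCR with primer efficiencies >85%, using the delta delta Ct method with GAPDH normalisation. Groups were compared by t test.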

Test [8] has as its system dispersed pituitary cells from random cycle, female donors. As to the kind of experiment: Dynamic. The format is cell-based, rat. Conditions: 1000nM phoenixin-20 for 24 hours. The essentials: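 Rat anterior pituitary cells from random-cycle females, trypsin-dispersed (0.1%), cultured 48 h at 37°C in MEM with 10% horse serum. Pretreated 24 h with medium or 1000nM amidated 20-residue peptide, resuspended in M199/0.1% BSA/bacitracin/20 mM HEPES; ~2 million cells perifused on Bio-Gel P2 columns (0.05 ml/min). Peptide present throughout. 5-min fractions: basal, 10 nM GnRH 50 min, medium 50 min, 60 mM KCl 10 min, medium 40 min. LH by RIA (RP-3 standards); mean ± SEM.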

In test [9] the test system is cFos. As to the kind of experiment: RT-PCR of cFos message in alphaT3-1 gonadotroph cells. The format is cell-based, mouse. Conditions: alphaT3-1 cells; not shown.

Ends that are not written are not given here.

For DVQPPGLKVWSDPF-NH2 [phoenixin-14], in [1], the “cross-reaction with the antibodies used in the EIA” value (“cross-reaction” for short) is on record as 100%. Further, the “cross-reactivity with PNX antiserum in radioimmunoassay” value in [2] is given as 100%. In test [3], the “GnRH-stimulated LH release” value is on record as “potentiated”.
In the case of “angiotensin II (DRVYIHPF; Angiotensin-2; UniProt P01019 25-32, looked up) [reference compound]”, the “cross-reaction” value in test [1] is listed as 0%.
Regarding “gonadotropin releasing hormone [gonadotropin-releasing hormone]”, the “displacement of phoenixin-20 binding” value in test [4] is given as “not displaced”.
With phoenixin, the “GnRH receptor messenger RNA” value in test [5] (dispersed pituitary cultures pretreated with phoenixin, medium alone, Figure 3D) is “increased”. Moreover, the “GnRH receptor expression in the absence of GnRH” value in test [5] (primary pituitary cell cultures from female donors, Figure 3G) is recorded as “significantly increased”. In addition, the “basal release of LH, ACTH, prolactin, growth hormone, or TSH” value in test [3] (dispersed, primary rat pituitary cultures, data not shown) is reported as “did not alter”.
As to “phoenixin-20: 20 amino acid amidated form of phoenixin (AGIVQEDVQPPGLKVWSDPF-NH2; UniProt C0HLM6 47-66, looked up)”, the “ability of GnRH to upregulate the expression of GnRH receptor” value in test [5] (dispersed male anterior pituitary cell cultures, overnight pretreatment, Figure 3D) is given as “potentiated”. In addition, the “LH release compared to medium alone” value in test [6] is given as “no differences”. Moreover, the GnRH receptor message result in test [7] was “increase”. The “cross-reaction” value in test [1] was 100%. The “cross-reactivity with PNX antiserum in radioimmunoassay” value in test [2] is recorded as 100%. In addition, the “GnRH-stimulated LH release” value in [3] is on record as “potentiated”. For the same substance, the “LH release when GnRH was included in the perifusate” value in [8] (10 nM GnRH, Figure 3C) is “significantly enhanced”. For the same substance, the “basal LH release during perifusion” value in test [8] (then perifusion columns, no GnRH) was “did not alter”. Also, in [9], the cFos message entry is on record as “failed to attain significance”. In test [4] (tissues from female rat donors, preliminary experiments), the “specific binding to pituitary and ovary cell membranes” value is on record as “bound specifically”.
“urocortin (DNPSLSIDLTFHLLRTLLELARTQSQRERAEQNRIIFDSV; ends and bridges not checked; UniProt P55089 83-122, looked up)”: the “displacement of phoenixin-20 binding” value in test [4] was “not displaced”.

The values are drawn from publication PMC3556183 (Journal of neuroendocrinology, 2013).
